What is called IC50 is the concentration that gives 50% inhibition. High values mean lower potency, low ones higher potency. By T/C is commonly meant the result in the treated group divided by that in the control group, in per cent.

IC50, Survivors and T/C data for five molecules are collected here from ChEMBL document CHEMBL1124172 (J Med Chem, 1988).

Converted amounts (≈) assume the structure as drawn.

One experiment has as its system A204. As to the kind of experiment: In vitro cytotoxicity against human A204 Rhabdomyosarcoma cell line. It is filed as functional, cell-based. The method in brief:
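A204 human rhabdomyosarcoma soft-agarose colony assay. 10^4 trypsin/EDTA-dissociated cells in 0.3% agarose over a 0.5% agarose base, in DMEM with 10% FCS, at 37 °C and 5% CO2. Compound was applied in an upper medium layer on day 1 for 24 h, then washed out. Colonies >60 µm were counted after 7–9 days by tetrazolium stain and image analysis. Quadruplicates with vehicle controls, at least four concentrations up to 100 or 1000 µg/mL. IC50 from a monoexponential least-squares fit over at least three preparations, mean ± SE.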

The subject of experiment [1] is Mus musculus. As to the kind of experiment: In vivo antitumor activity against P388 Lymphocytic Leukemia measured as Survivors on day 5 at 15.5 mg/kg; 5/6. It is filed as functional.
Experiment [2] concerns Mus musculus. As to the kind of experiment: In vivo antitumor activity against P388 Lymphocytic Leukemia measured as Survivors on day 5 at 7.75 mg/kg; 6/6. It is filed as functional.
In experiment [3] the test system is Mus musculus. As to the kind of experiment: In vivo antitumor activity against P388 Lymphocytic Leukemia measured as survivors on day 5 at 62 mg/kg; 6/6. It is filed as functional.
Experiment [4] has as its system Mus musculus. As to the kind of experiment: In vivo antitumor activity against P388 Lymphocytic Leukemia in mice at 15.5 mg/kg expressed as T/C value. The experiment is classed as functional.
Experiment [5] concerns Mus musculus. The experiment is described as follows: In vivo antitumor activity against P388 Lymphocytic Leukemia in mice at 31 mg/kg expressed as T/C value. It is filed as functional.
In experiment [6] the test system is Mus musculus. The experiment is described as follows: In vivo antitumor activity against P388 Lymphocytic Leukemia in mice at 62 mg/kg expressed as T/C value. It is filed as functional.
In experiment [7] the test system is Mus musculus. The experiment is described as follows: In vivo antitumor activity against P388 Lymphocytic Leukemia in mice at 7.75 mg/kg expressed as T/C value. The experiment is classed as functional.
Experiment [8] deals with Mus musculus. As to the kind of experiment: In vivo antitumor activity against P388 Lymphocytic Leukemia measured as Survivors on day 5 at 31 mg/kg; 6/6. It is filed as functional.
Experiment [9] deals with Mus musculus. The experiment is described as follows: In vivo antitumor activity against P388 Lymphocytic Leukemia measured as Survivors on day 5 at 200 mg/kg, w.r.t. compound 6; 4/4. The experiment is classed as functional.
Experiment [10] concerns Mus musculus. As to the kind of experiment: In vivo antitumor activity against P388 Lymphocytic Leukemia in mice at 400 mg/kg expressed as T/C value w.r.t. compound 6. The experiment is classed as functional.
Experiment [11] deals with Mus musculus. As to the kind of experiment: In vivo antitumor activity against P388 Lymphocytic Leukemia measured as Survivors on day 5 at 800 mg/kg, w.r.t. compound 6; 4/4. It is filed as functional.
Experiment [12] deals with Mus musculus. The experiment is described as follows: In vivo antitumor activity against P388 Lymphocytic Leukemia in mice at 200 mg/kg expressed as T/C value w.r.t. compound 6. The experiment is classed as functional.
Experiment [13] relates to Mus musculus. As to the kind of experiment: In vivo antitumor activity against P388 Lymphocytic Leukemia measured as Survivors on day 5 at 400 mg/kg, w.r.t. compound 6; 4/4. The experiment is classed as functional.
The test system of experiment [14] is Mus musculus. The experiment is described as follows: In vivo antitumor activity against P388 Lymphocytic Leukemia in mice at 800 mg/kg expressed as T/C value w.r.t. compound 6. It is filed as functional.
The subject of experiment [15] is Mus musculus. As to the kind of experiment: In vivo antitumor activity against P388 Lymphocytic Leukemia measured as Survivors on day 5 at 200 mg/kg, w.r.t. compound 6; 5/6. It is filed as functional.
Experiment [16] deals with Mus musculus. As to the kind of experiment: In vivo antitumor activity against P388 Lymphocytic Leukemia measured as Survivors on day 5 at 100 mg/kg, w.r.t. compound 6; 6/6. It is filed as functional.
For experiment [17], the system named is Mus musculus. The experiment is described as follows: In vivo antitumor activity against P388 Lymphocytic Leukemia in mice at 100 mg/kg expressed as T/C value w.r.t. compound 6. The experiment is classed as functional.
Experiment [18] deals with Mus musculus. The experiment is described as follows: In vivo antitumor activity against P388 Lymphocytic Leukemia measured as Survivors on day 5 at 800 mg/kg, w.r.t. compound 6; 6/6. It is filed as functional.
Experiment [19] concerns Mus musculus. The experiment is described as follows: In vivo antitumor activity against P388 Lymphocytic Leukemia measured as Survivors on day 5 at 400 mg/kg, w.r.t. compound 6; 6/6. It is filed as functional.
The subject of experiment [20] is Mus musculus. The experiment is described as follows: In vivo antitumor activity against P388 Lymphocytic Leukemia measured as Survivors on day 5 at 1500 mg/kg; 6/6. It is filed as functional.
Experiment [21] deals with Mus musculus. The experiment is described as follows: In vivo antitumor activity against P388 Lymphocytic Leukemia measured as Survivors on day 5 at 187.5 mg/kg; 6/6. The experiment is classed as functional.
Experiment [22] deals with Mus musculus. As to the kind of experiment: In vivo antitumor activity against P388 Lymphocytic Leukemia measured as Survivors on day 5 at 750 mg/kg; 6/6. The experiment is classed as functional.
The test system of experiment [23] is Mus musculus. The experiment is described as follows: In vivo antitumor activity against P388 Lymphocytic Leukemia in mice at 1500 mg/kg expressed as T/C value. The experiment is classed as functional.
Experiment [24] concerns Mus musculus. The experiment is described as follows: In vivo antitumor activity against P388 Lymphocytic Leukemia in mice at 187.5 mg/kg expressed as T/C value. The experiment is classed as functional.
The test system of experiment [25] is Mus musculus. The experiment is described as follows: In vivo antitumor activity against P388 Lymphocytic Leukemia measured as Survivors on day 5 at 375 mg/kg; 6/6. It is filed as functional.
Experiment [26] deals with Mus musculus. As to the kind of experiment: In vivo antitumor activity against P388 Lymphocytic Leukemia in mice at 750 mg/kg expressed as T/C value. The experiment is classed as functional.
The subject of experiment [27] is Mus musculus. As to the kind of experiment: In vivo antitumor activity against P388 Lymphocytic Leukemia in mice at 375 mg/kg expressed as T/C value.

In the experiment on A204, `CC(C)C(O)(C(=O)OCC1=CCN2CC[C@@H](O)[C@@H]12)C(C)O` (some centres not stated) [INDICINE] yielded an IC50 of 34 µg/mL (≈ 114 µM).
Turning to `CCC(O)(C(=O)OCC1=CC[N+]2([O-])CC[C@H](OC(=O)[C@](O)(CC)c3ccccc3)[C@@H]12)c1ccccc1` (some centres not stated), the Survivors worked out at 5 in the experiment with Mus musculus [1], 6 in the experiment with Mus musculus [2], 6 with Mus musculus [3] and 6 in the experiment on Mus musculus [8]. Besides, the T/C in the experiment with Mus musculus [4] was determined as 100%; in the experiment with Mus musculus [5] it was 109%; in the experiment on Mus musculus [6] it was 127%; with Mus musculus [7] it was 106%.
Consider `CC(C)C(O)(C(=O)OC1CCN2CCC(CO)C12)C(C)O` (configuration not stated), for which the Survivors with Mus musculus [9], with Mus musculus [11] and in the experiment with Mus musculus [13] was 4 in each case. Further, the T/C in the experiment with Mus musculus [10] was found to be 123%; with Mus musculus [12], 126%; in the experiment with Mus musculus [14] it was 180%.
As to `CC(C)C(O)(C(=O)OCC1CCN2CC[C@@H](O)[C@@H]12)C(C)O.CC(C)C(O)(C(=O)OCC1CC[N+]2([O-])CC[C@@H](O)[C@@H]12)C(C)O` (some centres not stated), the Survivors with Mus musculus [15] came out at 5; in the experiment on Mus musculus [16], 6; in the experiment with Mus musculus [18], 6; with Mus musculus [19], 6. Further, the T/C with Mus musculus [17] worked out at 101%; in the experiment with Mus musculus [10], 120%; in the experiment on Mus musculus [12], 118%; in the experiment with Mus musculus [14], 146%.
Take `CC(C)C(O)(C(=O)OCC1CC[N+]2([O-])CC[C@@H](O)[C@@H]12)C(C)O` (some centres not stated): the Survivors in the experiment on Mus musculus [20], in the experiment on Mus musculus [21], in the experiment with Mus musculus [22] and with Mus musculus [25] was 6 throughout. The T/C in the experiment with Mus musculus [23] turned out to be 106%; in the experiment with Mus musculus [24] it was 94%; in the experiment on Mus musculus [26], 95%; with Mus musculus [27], 106%. The molecule further registered an IC50 with A204 of 320 µg/mL (≈ 1010 µM).
